Rows were chosen to be rich in hits. Some 1.2% of all compounds tested hit in one or more screens of this group.
S1P4 antag: human S1P4 receptor antagonism; 220,000 tested, 0.26% active; AID 1510; inhibition, % at 4.98 µM; O95977; S1P4-expressing cells, antagonist mode, reporter read-out; in the data active = inhibition above about 29%
Rad51 HR inh: blocks human Rad51 in homologous recombination; Q06609; hRad51 DNA strand exchange, fluorescence dequenching; inhibition, % at 10 µM; 200,000 tested, 0.085% active; AID 1385;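 active = inhibition above 40% at the single screening dose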
Target sequence (Q06609 whole entry, looked up): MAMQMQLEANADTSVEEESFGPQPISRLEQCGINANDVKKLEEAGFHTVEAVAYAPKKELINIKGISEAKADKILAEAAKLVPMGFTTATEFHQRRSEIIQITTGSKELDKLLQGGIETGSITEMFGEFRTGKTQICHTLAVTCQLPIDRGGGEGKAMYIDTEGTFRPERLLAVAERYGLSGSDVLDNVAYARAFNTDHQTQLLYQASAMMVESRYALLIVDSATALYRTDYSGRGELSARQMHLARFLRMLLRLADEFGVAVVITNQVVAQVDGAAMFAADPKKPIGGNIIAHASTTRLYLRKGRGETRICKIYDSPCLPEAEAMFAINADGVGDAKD
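Test system: preformed human Rad51 ssDNA filaments; also added: Donor/quencher-labelled 47-bp dsDNA substrate; doses: 10 µM final, single point; times: 37 °C 15-min filament assembly, 30-min compound preincubation, 15-min exchange; detection: FRET fluorescence dequenching, excitation 485 nm, emission 520 nm; read-out basis: Fluorescence-based percent inhibition, control- and blank-normalised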
S1P3 antagonist: S1P3 (human) receptor antagonism. Q99500. CHO S1P3 NFAT-BLA reporter, FRET fluorescence, antagonist mode. inhibition, % at 4.98 µM. 170,000 tested, 0.27% active. AID 485;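 active = inhibition above the plate cutoff, the mean inhibition of test wells on that plate plus 3 SD, cut at about 28% in these data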;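 note: cells challenged with S1P at its EC80 of 0.8 µM; blue over green emission ratio from cleaved BLA substrate after 4 h stimulation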
Target sequence (Q99500 whole entry, looked up): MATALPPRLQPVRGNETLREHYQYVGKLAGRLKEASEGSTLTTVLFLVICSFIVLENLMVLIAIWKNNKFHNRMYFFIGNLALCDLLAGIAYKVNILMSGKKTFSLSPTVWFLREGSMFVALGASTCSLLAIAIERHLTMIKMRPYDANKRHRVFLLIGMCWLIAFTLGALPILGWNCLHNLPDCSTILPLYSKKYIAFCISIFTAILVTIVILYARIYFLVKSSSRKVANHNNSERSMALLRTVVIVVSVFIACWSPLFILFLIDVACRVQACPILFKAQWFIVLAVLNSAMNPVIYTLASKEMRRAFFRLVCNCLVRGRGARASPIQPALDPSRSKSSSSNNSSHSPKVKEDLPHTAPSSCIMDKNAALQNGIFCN
S1P4 agonist: human S1P4 receptor agonism; O95977; S1P4-expressing cell line, agonist reporter assay; activation, % at 4.98 µM; 220,000 tested, 0.35% active; AID 1509; in the data active = activation above about 11%
Calb biofilm kill: mixtures killing C. albicans biofilm; C. albicans biofilm persisters + clotrimazole, fluorescence viability; primary screen in compound mixtures of four per well; inhibition, % at 7.6 µM; 120,000 tested, 0.02% active; AID 1242;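 active = inhibition above 30.3% in the primary screen of four-compound pools, then above 30% when the compound was retested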;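 note: compounds exposed to preformed 24 h biofilms for 48 h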
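Test system: C. albicans CAF4-2 wild-type biofilms; buffer or medium: RPMI/MOPS medium, pH 7.0; schedule: 24 h biofilm formation, then 48 h compound exposure, 37 °C; detection: Alamar Blue fluorescence; measure: percent inhibition of biofilm viability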
HMGR II inh: inhibitors of class II HMG-CoA reductase from Enterococcus faecalis; inhibition, % at 10 µM; AID 1066; 190,000 tested, 0.41% active; purified E. faecalis HMGR, NADPH absorbance 340 nm kinetic;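 active = inhibition above a set limit, the median over all tested compounds plus 3 SD, cut at about 9.5% in these data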;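 note: enzyme runs in reverse so mevalonate oxidation gives rising NADPH absorbance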
Numbers stand for hits; 0 = inactive; - = no result given.

SMILES | S1P4 antag | Rad51 HR inh | S1P3 antagonist | S1P4 agonist | Calb biofilm kill | HMGR II inh
COCn1c(-c2ccc(OC)c(OC)c2)nc2ccccc21 | 0 | 0 | 0 | 0 | - | 0
CC(=O)Nc1ccc(S(=O)(=O)n2cnc3ccccc32)cc1 | 0 | 0 | - | 0 | - | 0
COC(=O)c1cn(N(C)c2ncc(C(F)(F)F)cc2Cl)c(=O)c2ccccc12 | 0 | 0 | - | 0 | - | 0
CN1CCN(C(=O)/C(C#N)=C/c2ccc(OC(F)F)cc2)CC1 | 0 | 44 | 0 | 0 | 0 | -
COc1cccc(NC(=S)/C(=C(\[O-])c2ccc(OC(F)F)cc2)[n+]2ccccc2)c1 | 0 | 0 | 0 | 0 | 0 | 10.9
COC(=O)c1ccccc1NC(=O)CSc1nc(C)cc(C)n1 | 0 | - | 0 | 0 | 0 | 0
C/C(CC(=O)Nc1ccc(F)cc1)=N\NC(=O)Cc1csc(N)n1 | 0 | 0 | 0 | 0 | 0 | 0
COc1cc(Cl)c(C)cc1NC(=O)c1ccc2c(SCC(=O)O)c3c(nc2c1)CCCC3 | 0 | 0 | 0 | 0 | 0 | 0
CCOc1ccc(/C(O)=C2/C(=O)C(=O)N(CC3CCCO3)C2c2ccco2)cc1 (stereo not drawn) | 0 | 0 | - | 0 | 0 | 28.6
Cc1ccc2nsnc2c1N | 0 | 0 | 0 | 0 | 0 | 18
Cc1nc(SC2CC(=O)N(c3ccccc3)C2=O)n[nH]1 (stereo not drawn) | 0 | 0 | 0 | 0 | 0 | 13
CCOc1ccc(CCNC(=O)c2cccc(N3CCCC3=O)c2)cc1OCC | 0 | 0 | - | 0 | - | 0
O=C(Cn1cncn1)N/N=C/c1ccc(Cl)cc1 | 0 | - | 0 | 0 | 0 | 0
OC(CN1C2=NCCCN2c2ccccc21)c1ccc(Cl)cc1 (stereo not drawn) | 0 | 0 | 82 | 0 | - | 0
O=C(Nc1nc2ccsc2c(=O)s1)c1ccc(F)cc1 | 0 | 0 | 0 | 0 | 0 | -
CCCCCCCn1ccc(=N)cc1 | 0 | 0 | - | 0 | - | 0
O=C(NCCN1CCOCC1)c1ccc(-c2ccccc2)cc1 | 0 | 0 | 0 | 0 | - | 0
COc1ccc(C(=O)Nc2sc3c(c2C#N)CCN(C(C)=O)C3)cc1 | 0 | 0 | 0 | 0 | 0 | 0
O=C1CC(Sc2ncccn2)C(=O)N1c1ccccc1 (stereo not drawn) | 0 | 0 | - | 0 | - | 0
O=C(CCCCn1c(=O)[nH]c2ccsc2c1=O)NCCc1ccccc1 | 0 | 0 | 0 | 0 | 0 | 0
Fc1ccc(C2=NN(c3ccccc3)C(c3ccco3)C2)cc1 (stereo not drawn) | 0 | 0 | 0 | 0 | 0 | 13
Cc1ccccc1NC(=O)c1ccc(N/N=C/c2ccccc2O)c([N+](=O)[O-])c1 | 0 | - | - | 0 | - | 0
CC[n+]1ccccc1/C=C/c1ccc(N(C)C)cc1 | 0 | 0 | 0 | 0 | 0 | 0
COc1ccc(CCNC2=CC(=O)N(c3ccc(F)cc3)C2=O)cc1 | 0 | 0 | 0 | 0 | 0 | 14.4
COc1cc(NC(=O)c2cccnc2SC)cc(OC)c1OC | 0 | 0 | 0 | 0 | 0 | 13
SMILES | S1P4 antag | Rad51 HR inh | S1P3 antagonist | S1P4 agonist | Calb biofilm kill | HMGR II inh
COc1cc2c(cc1OC)CN(C(C)C(=O)N1CCc3ccccc31)CC2 (stereo not drawn) | 0 | 0 | - | 0 | - | 19.2
O=c1oc(Nc2ccccc2F)nc2ccccc12 | 0 | 0 | - | 0 | - | 0
COc1ccc(-c2cn3cccnc3n2)cc1NC(=O)c1cc(OC)c(OC)c(OC)c1 | 0 | 0 | 0 | 0 | 0 | 9.6
Cc1cc(NC(=O)c2cc3n(n2)C(C(F)(F)F)CC(c2ccc(Cl)c(Cl)c2)N3)no1 (stereo not drawn) | 0 | 0 | 54.7 | 0 | - | 0
Cc1nc2scc(-c3cccs3)c2c(=O)n1CC(=O)O | 0 | 115.2 | - | 0 | - | 0
COc1ccc2c(CC(=O)Nc3ccc(OC)c(NS(=O)(=O)c4ccc(F)cc4)c3)coc2c1 | 0 | 0 | 81.1 | 0 | - | 0
CCOc1cc(N2CCOCC2)c(OCC)cc1NC(=O)CN1C(=O)NC(Cc2ccccc2)C1=O (stereo not drawn) | 0 | 0 | 0 | 12 | - | 0
COc1ccc(-c2cn[nH]c2-c2ccc(OCc3ccc([N+](=O)[O-])cc3)cc2O)cc1OC | 0 | 0 | 0 | 0 | 0 | -
COc1ccc(Cn2nnnc2C(C(C)C)N(Cc2ccco2)Cc2cccs2)cc1 (stereo not drawn) | 0 | 0 | 54 | 0 | - | 0
CCOC(=O)CSc1nc(C)c2cc(C)c(C)cc2n1 | 0 | 0 | 0 | 0 | 0 | 12.7
Cc1cc(C)nc(NC(=O)Cc2ccc(Br)cc2)n1 | 0 | 0 | 0 | 0 | 0 | 0
FC(F)(F)C12CC(c3ccccc3)=NCCN1CCN2 (stereo not drawn) | 0 | 0 | - | 0 | - | 0
CCN1CCN(c2ncnc3c2cnn3-c2ccccc2)CC1 | 0 | 0 | 90 | 0 | - | 0
Fc1ccccc1Nc1nc(Cl)nc(Cl)n1 | 0 | 0 | 0 | 0 | 0 | 11
O=C(CCCN1C(=O)/C(=C/c2cccs2)SC1=S)NNC(=O)c1cccnc1 | 0 | 42 | 0 | 0 | 0 | -
CCOc1ccc(CNC(=O)CCS(=O)(=O)Cc2cccc(Cl)c2)cc1OC | 0 | 41 | 0 | 0 | 0 | 0
COc1cccc2c1C(=O)c1c(O)c3c(c(O)c1C2=O)C[C@@](O)(C(=O)CO)C[C@@H]3O[C@H]1C[C@H](N)[C@H](O)[C@H](C)O1 | 0 | 65.8 | 0 | 0 | 0 | 0
N#CC1CCN(c2ncccc2[N+](=O)[O-])CC1 | 0 | 0 | 0 | 0 | 0 | -
CCOC(=O)CCCn1ncn2c(cc3occc32)c1=O | 0 | 0 | - | 0 | - | 0
CC1CCC/C(=N\NC(=O)Nc2ccccc2)C1 (stereo not drawn) | 0 | 0 | 0 | 0 | 0 | 0
CCCNC(=O)CN1C(=O)NC(CCc2ccccc2)C1=O (stereo not drawn) | 0 | 0 | 0 | 0 | 0 | 11.7
COc1ccccc1/C=C/C(=O)OCC(=O)Nc1ccccc1Sc1ccccc1 | 0 | - | 0 | 0 | 0 | 11
CC(=O)NNc1ncnc2c1cnn2-c1ccc(C)c(Cl)c1 | 0 | 0 | 0 | 0 | 0 | 12
CS(=O)(=O)N(CC(N)=O)c1cccc(Br)c1 | 0 | 0 | - | 0 | 0 | 17.2
C/C(CCN1CCCCc2nc(C)c(C)cc21)=N\O[C@H](C)c1cn([C@H](CO)Cc2ccccc2)nn1 | 0 | - | 0 | 0 | 0 | 11.6
SMILES | S1P4 antag | Rad51 HR inh | S1P3 antagonist | S1P4 agonist | Calb biofilm kill | HMGR II inh
O=S1(=O)C=CC(N2CCOCC2)C1 (stereo not drawn) | 0 | 0 | - | 0 | - | 0
CC(=O)c1ccc(N2CCN(c3ccc(C(F)(F)F)cn3)CC2)cc1 | 0 | 0 | 76.6 | 0 | 0 | 0
NC(=O)c1nc(N2CCOCC2)nc(N2CCOCC2)n1 | 0 | 0 | 0 | 0 | - | 0
O=C1CC(=O)N(Cc2ccco2)C(=S)N1 | 0 | 0 | - | 0 | - | 21
C=CCc1cccc(CNc2nc3ccccc3n2CC)c1O | 0 | 0 | 0 | 0 | - | 0
NC(=O)c1nn(-c2cccc(Cl)c2)c(=O)cc1O | 0 | 0 | - | 0 | - | 0
O=C(c1ccc(-c2ccccc2)cc1)N1CCN(c2nc3ccccc3o2)CC1 | 0 | 0 | 53 | 0 | 0 | 0

High-throughput results from PubChem BioAssay.
